Test results published in ChEMBL document CHEMBL1133750, “X-Ray structure of cytotoxic trans-[PtCl(2)(dimethylamine)(isopropylamine)]: interstrand cross-link efficiency, DNA sequence specificity, and inhibition of the B-Z transition” (J Med Chem, 2000).

Legend:
[1] = Ratio of the amount of platinum bound per nucleotide to ri (0.10)
In short: (§1)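 Linear pBR322 DNA (20 μg/mL) in 10 mM NaClO₄ incubated at 37 °C with Pt compound at input Pt/nucleotide ratio ri of 0.01–0.20; 24 h for the rb/ri series, aliquots at various times for kinetics. Unbound drug removed by ethanol/0.3 M sodium acetate (pH 4.8) precipitation of DNA; Pt bound per nucleotide (rb) measured by TXRF; rb/ri given as percent; mean ± SD.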

[2] = Ratio of the amount of platinum bound per nucleotide to ri (0.20); in short: as §1
[3] = Ratio of the amount of platinum bound per nucleotide to ri (0.05); in short: as §1
[4] = Ratio of the amount of platinum bound per nucleotide to ri (0.15); in short: as §1
[5] = Ratio of the amount of platinum bound per nucleotide to ri (0.01); in short: as §1

Ratio [1] [%] | Ratio [2] [%] | Ratio [3] [%] | Ratio [4] [%] | Ratio [5] [%] | Substance
90 | 75 | 95 | 80 | 97 | CISPLATIN
76 | 68 | 82 | 70 | 85 | Trans-[PtCl2(dimethylamine)isopropylamine)] (tdmaipa)
